Measured values published in ChEMBL document CHEMBL1914407, “New dammarane-type glucosides as potential activators of AMP-activated protein kinase (AMPK) from Gynostemma pentaphyllum” (Bioorg Med Chem, 2011).
The source made the active and inactive calls.

Legend:
L6 [1] = assay: Induction of AMPK-alpha phosphorylation at thr172 in rat L6 cells after 2 hrs by Western blot analysis; format: cell-based
In short: (§1)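 Differentiated L6 myotubes treated 2 h with a range of compound concentrations (DMSO vehicle), then lysed in pH 8.0 Tris buffer containing NP-40, EDTA, DTT, PMSF, orthovanadate, NaF and protease inhibitors. Immunoblotted for phospho-AMPKα1/2 (Thr172), total AMPK, phospho-ACC (Ser79) and total ACC.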

L6 [2] = assay: Induction of AMPK alpha-mediated ACC phosphorylation at ser79 in rat L6 cells after 2 hrs by Western blot analysis; format: cell-based; in short: as §1
L6 [3] = assay: Induction of AMPK-alpha phosphorylation at thr172 in rat L6 cells at 150 uM by Western blot analysis in presence of 10 uM of AMPK inhibitor; format: cell-based
In short: (§2)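 L6 myotubes pretreated 10 min with the AMPK inhibitor compound C (10 µM), then exposed to compound for 2 h (DMSO vehicle). Lysates immunoblotted for phospho-AMPKα1/2 (Thr172) and total AMPK.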

L6 [4] = assay: Increase in beta-oxidation in rat L6 cells assessed as tritiated water production at 150 uM by scintillation counting; format: functional, cell-based
In short: (§3)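 Fatty acid β-oxidation measured in differentiated L6 myotubes treated with compound, using DMSO as vehicle control. 3H2O formed was quantified in a scintillation counter.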

L6 [5] = assay: Increase in AMPK alpha-mediated GLUT4 translocation into plasma membrane in rat L6 cells assessed as [3H]2-deoxy-glucose uptake after 2 hrs by scintillation counting relative to control; format: cell-based
In short: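 2-Deoxy-[3H]D-glucose added for 10 min, then three ice-cold 0.9% NaCl washes. Cytochalasin B (10 µM) blank subtracted. Cells collected in 0.05 N NaOH and counted by scintillation. Expressed as pmol 2-DG/min/mg protein or fold over control. Mean ± S.D. of three experiments.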

L6 [6] = assay: Induction of AMPK-alpha phosphorylation at thr172 in rat L6 cells at 12 uM by Western blot analysis in presence of 10 uM of AMPK inhibitor; format: cell-based; in short: as §2
L6 [7] = assay: Increase in beta-oxidation in rat L6 cells assessed as tritiated water production at 12 uM by scintillation counter method; format: functional, cell-based; in short: as §3

Measured: Activity

CC(C)=CC/C=C(\C)[C@H]1CC[C@]2(C)[C@@H]1[C@H](O)C[C@@H]1[C@@]3(C)C[C@@H](O)[C@H](O[C@@H]4O[C@H](CO)[C@@H](O)[C@H](O)[C@H]4O[C@@H]4O[C@H](CO)[C@@H](O)[C@H](O)[C@H]4O)C(C)(C)[C@@H]3CC[C@]12C
active: L6 [1] Dose-dependent effect | L6 [2] Dose-dependent effect | L6 [3] | L6 [4] | L6 [5] Dose-dependent effect

C=C(CCC=C(C)C)[C@H]1CC[C@]2(C)[C@@H]1[C@H](O)C[C@@H]1[C@@]3(C)C[C@@H](O)[C@H](O[C@@H]4O[C@H](CO)[C@@H](O)[C@H](O)[C@H]4O[C@@H]4O[C@H](CO)[C@@H](O)[C@H](O)[C@H]4O)C(C)(C)[C@@H]3CC[C@]12C
active: L6 [1] Dose-dependent effect | L6 [2] Dose-dependent effect | L6 [6] | L6 [7] | L6 [5] Dose-dependent effect
